PostGolgi yeast = growth inhibition of a yeast mutant, post-Golgi transport screen; post-Golgi transport phenotypic cell assay; inhibition, % at 10 µM; 98,000 compounds, 0.9% hits; AID 739;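 note: yeast cells grown in 1536-well plates; yeast grown about 18 h at 30C before absorbance read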
PLAP act = human PLAP activation; P05187; 96,000 compounds, 1.2% hits; activation fold at 20 µM; purified PLAP enzyme, luminescent substrate read-out; active compounds read high; in the data active = activation fold above about 2
HePTP inhibitor = blocks human HePTP tyrosine phosphatase; P35236; recombinant HePTP phosphatase activity, OD absorbance; inhibition, % at 20 µM; 110,000 compounds, 0.64% hits; in the data active = inhibition above about 50%
Target sequence (P35236 whole entry, looked up): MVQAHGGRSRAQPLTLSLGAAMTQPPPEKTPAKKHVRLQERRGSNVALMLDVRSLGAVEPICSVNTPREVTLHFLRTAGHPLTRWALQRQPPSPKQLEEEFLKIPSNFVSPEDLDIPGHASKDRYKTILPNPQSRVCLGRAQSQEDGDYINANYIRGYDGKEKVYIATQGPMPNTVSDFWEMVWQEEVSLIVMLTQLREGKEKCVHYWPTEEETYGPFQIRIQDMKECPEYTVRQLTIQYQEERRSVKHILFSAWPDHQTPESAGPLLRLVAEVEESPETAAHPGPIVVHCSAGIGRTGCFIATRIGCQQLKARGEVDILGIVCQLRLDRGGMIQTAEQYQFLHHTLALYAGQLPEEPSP
E coli WT exp = growth inhibitors of E. coli BW25113 wild type | OD600 absorbance | growth inhibition, % at 100 µM | 98,000 compounds, 0.15% hits;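 active = growth inhibition above about 50% at one test dose, limit read from the data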;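 note: growth measured after 20 h incubation at 37 °C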
Ecoli tolC = blocks growth of E. coli BW25113 tolC mutant. OD615. growth inhibition, % at 10 µM (by protocol). 65,000 compounds, 2.2% hits. AID 573;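 active = growth inhibition at or above a cutoff equal to the mean over every tested compound plus 3 SD, cut at about 60% in these data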;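 note: growth measured after 20 h incubation at 37 °C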
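Test system: E. coli BW25113 ΔtolC::kan bacteria | Medium: Kanamycin-containing LB broth (50 µg/mL) | Dosing: One dose of 10 µM final | Times: 20 h incubation with compound, 37 °C | Detection: Optical density read at 615 nm | Read-out basis: Percent growth inhibition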
PostGolgi ctrl = growth of the yeast control strain, post-Golgi counter-screen; inhibition, % at 10 µM; AID 738; efflux-deficient yeast background strain, growth absorbance A615, 16 h; 98,000 compounds, 5% hits
A number is an active result; - = inactive; . = no result given; ! = not confirmed by another sample. This is a sample that favours compounds with a hit; in the whole collection about 5.4% have one here. Cut-off read from the data, not from the text of the source, unless noted: active = inhibition above about 30%; inactive = the rest.

SMILES	PostGolgi yeast	PLAP act	HePTP inhibitor	E coli WT exp	Ecoli tolC	PostGolgi ctrl
O=S(=O)(c1ccccc1)N1CCN(C2CCCC2)CC1	.	.	-	.	.	.
COc1cc(/C=C2/C(=O)NN(c3ccc(Cl)cc3)C2=O)cc(Br)c1O	.	.	92	.	.	.
CCOC(=O)c1ccc(N2C(=O)CC(C(=O)OC)=C2C)cc1	-	-	-	-	-	-
CCCCCc1nnc(NC(=O)OCCC)s1	-	-	-	-	-	-
CCCCOn1c(C)c(C(=O)OCC)c2c3nonc3ccc21	.	.	-	.	66	.
COc1ccc(-c2noc(CN(C)S(=O)(=O)c3ccc(Cl)cc3)n2)cc1OC	-	-	-	-	-	-
CCOC(=O)c1cc(OCC(=O)NC(C)C(C)C)cc(C(=O)OCC)c1 (stereo not drawn)	-	-	-	-	-	-
COC(=O)C1=C(C(=O)OC)SC(=C2C(=S)C(C)(C)N(C(=O)C(F)(F)F)c3ccc(C)cc32)S1	.	.	-	.	.	.
COc1ccc(Nc2nc(N)nc(CSc3n[nH]c(-c4ccccc4)n3)n2)cc1	-	-	-	-	-	30
CC(C)(C)c1[nH]nc2c1C(c1cccnc1)C(C#N)=C(N)O2 (stereo not drawn)	-	-	-	-	-	-
Nc1ccc(Oc2ccc3nc(-c4ccccc4)c(-c4ccccc4)nc3c2)cc1	103	-	.	-	.	56
Cc1cc(/C=N/n2cnnc2)c(C)n1-c1ccc(OCc2ccc(Cl)cc2)cc1	-	-	.	-	.	78
CCC1Oc2ccc(C)cc2N(CC(=O)NCc2cccc(OC)c2)C1=O (stereo not drawn)	-	-	-	-	-	33
Cc1ccccc1C(=O)Oc1ccc(Br)cc1C(=S)N1CCCC1	-	-	.	-	.	-
CCOC(=O)c1ccc(-n2c(C)cc(C=O)c2C)cc1	.	.	-	.	.	.
O=C(CSc1nc2ncccc2[nH]1)NCc1ccccc1	-	2.4	-	-	-	-
Cc1ccc(N2C(=O)/C(=C/c3ccc(O)cc3)C(=O)NC2=S)cc1	.	.	-	.	.	.
Cn1c(=O)c2c(SC3CCCC3)nc(CC(C)(C)C)nc2n(C)c1=O	.	.	-	.	-	.
O=C(CSc1nnc2c3ccccc3c3ccccc3c2n1)Nc1ccccc1	-	-	.	-	.	45
CCOC(=O)c1[nH]c2ccc(F)cc2c1NC(=O)C1=COCCO1	-	-	-	-	-	-
CCOC(=O)C1=C(C)N=c2s/c(=C\c3ccc([N+](=O)[O-])o3)c(=O)n2C1c1ccc(OC)cc1 (stereo not drawn)	.	.	52	.	.	.
Cc1ccc(OCCn2c(SCC(N)=O)nc3ccccc32)cc1	.	.	-	.	.	.
COc1ccc2c(c1)-c1c(sn(-c3ccc(OC)c(OC)c3)c1=S)C(C)(C)N2	-	-	-	-	.	38
CC(C)(C)c1ccc(OCC(=O)NCc2ccco2)c(Br)c1	-	-	-	-	100	-
O=c1c2ccccc2[nH]c(=S)n1C1CCCCC1	-	-	-	-	-	-
SMILES	PostGolgi yeast	PLAP act	HePTP inhibitor	E coli WT exp	Ecoli tolC	PostGolgi ctrl
Cc1cc(N2CCOCC2)nc(SCc2ccc(Cl)cc2Cl)n1	-	-	.	-	.	42
Nc1ncnc2nc(SCc3ccc(Cl)cc3Cl)[nH]c12	-	2.3	.	-	.	-
O=[N+]([O-])c1nn(-c2ccc3c(c2)OCCO3)n(O)c1=NC1CCCCC1	-	-	.	-	.	-
COC(=O)CN(C#N)c1nc(SC)nc(N(C)C)n1	-	-	-	-	-	-
Cc1ccc(C(=O)Nc2cccc(Cl)c2)o1	.	.	-	.	.	.
O=c1cnnc(N/N=C/c2ccccc2[N+](=O)[O-])[nH]1	.	.	-	.	.	.
COCc1nnc(NC(=O)c2sc3ccccc3c2Cl)s1	-	-	-	-	-	30.0
O=C(C1CN(S(=O)(=O)c2ccccc2)CCN1S(=O)(=O)c1ccccc1)N1CCCCCC1 (stereo not drawn)	-	-	50!	-	-	-
